# Results from ChEMBL document CHEMBL4513216, “Probing the Open Global Health Chemical Diversity Library for Multistage-Active Starting Points for Next-Generation Antimalarials” (ACS Infect Dis, 2020).
# Experiment: Toxicity liver stage against HepG2, at 10uM
# Format: cell-based
# Set-up: test concentration 10 uM, cell line HepG2-A16-CD81EGFP
# Details: human, HepG2-A16-CD81EGFP cells; read-out: INHIBITION
# In short: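 Uninfected HepG2-A16-CD81EGFP cells, 3 × 10^3 per well, 1536-well, plated on prespotted compound at 10 μM final, parasite-free screening media added to match infected plates; puromycin 10 μM positive, DMSO 0.5% negative; run in parallel with 48 h PbLuc assay at 37 °C, 5% CO2; viability by CellTiter-Glo luminescence, normalized to controls.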
row,Compound,cytotoxicity at 10 µM [%]
1,Cc1cc(CN2CCN(C(=O)CCc3ccco3)CC2)on1,-2.6
2,CN(C)C(=O)C1CCC2(CCN(C(=O)Nc3ccccc3)CC2)O1 (configuration not stated),-106
3,COc1ccc(NC(=O)c2ccoc2C)c(N2CCN(C(C)=O)CC2)n1,-9.09
4,O=C(CCn1c(C(F)F)cc2cccnc21)NC1CCCC1,-40.5
5,O=C(c1cc2c([nH]c1=O)CCC2)N1CCCC1c1ccc(F)cc1 (configuration not stated),-6.14
6,CNC(=O)C1CCN(C(=O)CCn2cccn2)CC1,-3.76
7,COC(=O)[C@@H]1C[C@H](NC(=O)Cn2c(=O)cc(C)c3ccccc32)CN1C,-3.44
8,O=C(CCc1nnc(-c2ccccc2)o1)N1CCCC1c1ccc[nH]1 (configuration not stated),-3.33
9,CN[C@@H](CO)C(=O)NCc1cc2n(n1)CCCN(C1CCCCC1)C2,-3.14
10,CC(C)Nc1ncnc2c1CCN(C(=O)N1CCOCC1)CC2,-74
11,COCCNC(=O)c1ccc2c(=O)n3c(nc2c1)CCCCCC3,-46.3
12,CCOC(=O)COc1nc(CC(C)C)c2c(c1C#N)CCC2,-5.72
13,CC(O)CCN(C)S(=O)(=O)Cc1ccc(Br)cc1 (configuration not stated),3.47
14,CC(Cn1cccn1)NCC(=O)NCCc1cccs1 (configuration not stated),-12.7
15,CC(=O)Nc1nc(C(=O)NC(C)c2ccc(F)cc2)cs1 (configuration not stated),-0.168
16,CC(C(=O)Nc1ccc(Cl)cn1)n1ccc(C(F)(F)F)n1 (configuration not stated),17.6
17,CCC(C(=O)NCc1ccncc1)N(c1cccc(C)c1)S(C)(=O)=O (configuration not stated),-5.88
18,CCC(=O)N1CCN(C(=O)Nc2cccc(N3CCOCC3)c2)CC1,-3.1
19,CCC(=O)N1CCC2(CC1)CNC(=O)c1cc(C)ccc1O2,-20
20,Cc1nc(N(C)C)cc(C2(C)CCNCC2)n1,-6.07
21,CC(C)OCCC(=O)N(C)CCCc1cc(-c2ccccc2)no1,-15.3
22,COc1cccc(-c2c[nH]c(C)n2)c1F,-3.29
23,COc1ccccc1CCNC(=O)CNCC1CN(C)CCO1 (configuration not stated),1.49

row,Compound,cytotoxicity at 10 µM [%]
1,CN(C)CCn1c2c(ccc1=O)CCN(C(=O)c1ccoc1)CC2,6.2
2,CCc1n[nH]c(C2CN(C(=O)CCn3ccccc3=O)CCO2)n1 (configuration not stated),0.00528
3,Cc1ccc(CN2CCN(c3ncccc3Cl)CC2CCO)cc1 (configuration not stated),-1.04
4,CCN(CC)C(CNCc1ccc(O)cc1)c1ccco1 (configuration not stated),1.29
5,Cc1nc(CN2CCO[C@H]3CN(C(=O)c4cccn4C)C[C@H]32)cs1,-136
6,CCC(Sc1ncc(CO)n1C)c1ccccc1 (configuration not stated),-45.3
7,O=C(Nc1ccccn1)C1(n2cnnn2)CCCCC1,-7.03
8,COc1ncccc1NC(=O)N(Cc1ccc(C(N)=O)cc1)C1CC1,6.66
9,CC(CNC(=O)c1cnccn1)Oc1cccc(Br)c1 (configuration not stated),1.25
10,Cn1nc(C(=O)NCc2cccnc2)c2c1CCS(=O)(=O)C2,6.09
11,CCn1ccc2ccc(CN3CCCC3c3nc(C(C)C)no3)cc21 (configuration not stated),5.15
12,CC(O)CN(Cc1cccc(C(N)=O)c1)c1ccccc1 (configuration not stated),10.1
13,C=C(C)COc1cccc(C(=O)N2CCC3(CC2)CN(C)CCN3C)c1,-52.4
14,Cc1cc(N2CCC(Cc3ccncc3)C2)ncn1 (configuration not stated),0.328
15,O=C(Nc1ccc(-c2csnn2)cc1)N1CCN2CCCCC2C1 (configuration not stated),-7.23
16,Cc1cn2c(n1)C(CNCC1=Cc3cc(Cl)ccc3OC1)CCC2 (configuration not stated),33.3
17,CCn1c(CC2CCN(C(=O)C3CC(C(C)C)=NO3)CC2)nn(C)c1=O (configuration not stated),3.72
18,COCC(=O)NCc1ccc(-c2ncncc2C(=O)N(C)C)cc1,3.02
19,Cc1cc(C(F)(F)F)nc(CNC(=O)CCn2cccn2)n1,1.7
20,Cc1cc(C)cc(OCCCn2nc3ccccn3c2=O)c1,3.95
21,COc1cc(I)c(Cl)cc1C(=O)N(C)CC(C)(C)O,11.4
22,CCn1c(N)nc2cc(C(=O)NCCNc3ncccc3C)cnc21,-5.98
23,CC1COCCN1Cc1nc(-c2cccc(Br)c2)no1 (configuration not stated),-3.04

row,Compound,cytotoxicity at 10 µM [%]
1,CCN1C[C@@H]2CN(S(=O)(=O)c3cccs3)C[C@@H]2C1=O,-2.42
2,COCC(=O)N1CC(c2ccnc(Nc3cc(C(F)(F)F)ccn3)n2)C1,11.2
3,CCn1ncnc1C(C)NC(=O)C1CCN(C(C)C)CC1 (configuration not stated),18.5
4,COC[C@@H]1CCC[C@]12CN(S(=O)(=O)c1cccs1)CCO2,-5.73
5,Cc1cccc(CN2C[C@@H]3OCCN(c4cnccn4)[C@@H]3C2)n1,5.25
6,COc1cccc(CCC2CCCN(C(=O)c3ccc(OC)o3)C2)c1 (configuration not stated),9.9
7,COCCNc1nnc(-c2cnc(C)cn2)s1,4.22
8,Cc1nnc(N2CCC(CCn3ccnc3C)CC2)o1,-8.14
9,Cc1nc(NC(=O)N2CCCC(C(F)(F)F)C2)nn1C (configuration not stated),9.56
10,O=C(C1CCCCC1)N1CC2(CCNCC2)C1,-8.58
11,CCCS(=O)(=O)N1CCC2(CCCN(c3ncc(F)cn3)C2)C1 (configuration not stated),13.4
12,COc1ccc2nc(C[C@@H]3C[C@@H](C(C)C)[C@H](CN(C)C)C=C3C)[nH]c2n1,5.09
13,O=C(COc1cccnc1)NCc1nncn1C1CCCCC1,3.46
14,O=C(O)CC1COCCN1Cc1ccccc1-c1ccccc1 (configuration not stated),12.9
15,c1cc(CN2C[C@@H]3COC[C@]3(COCC3CC3)C2)ccn1,-3.29
16,CCC(CNC(=O)C1CC1)(OC)c1ccccc1 (configuration not stated),-4.34
17,CC(Cn1cccn1)NCCS(=O)(=O)c1ccccc1 (configuration not stated),-3.63
18,COc1cccnc1-c1ccc(F)c2c1OC(CN)C2 (configuration not stated),1.74
19,CC(C)n1cnnc1Cn1c(=O)cnc2ccccc21,-4.04
20,CCOc1cccc(NCc2cnc(N3CCN(C)CC3)nc2)n1,1.75
21,CC(=O)N1[C@H](CN(C)C)C[C@@H]2CN(C(=O)c3occc3C)CC[C@@H]21,0.847
22,CN(C)C(=O)N1CC2(CCN(S(=O)(=O)C3CC3)CC2)c2ccccc21,-110
23,O=C(NCCNC(=O)c1ccc(Cl)cc1)NCCn1cccc1,5.95

row,Compound,cytotoxicity at 10 µM [%]
1,COc1cccc(-n2cc3[nH]c(=O)n(C(C)C)n3c2=O)c1,-7.32
2,Cc1ccc2[nH]c(CN(C)Cc3n[nH]c4c3CCC4)nc2c1,4.85
3,CCc1nc(C2CCCN(C(=O)CCn3ccccc3=O)C2)no1 (configuration not stated),-12.3
4,Cc1nnc(CN2CCN(CCOc3ccccc3C#N)CC2)n1C,-5.8
5,Cc1cccc(C(=O)NCc2ccc(CS(N)(=O)=O)cc2)n1,-1.07
6,O=C1CCCCN1Cc1cccc(OC(F)F)c1,3.17
7,Cc1nc(CN2CCN(C(=O)c3sccc3C3CC3)CC2)oc1C,-15.2
8,COCc1cccc(NC(=O)NCc2ncc(C)c(OC)c2C)c1,-1.21
9,O=C(CSCc1ccccn1)N(Cc1ccsc1)C1CC1,-9.8
10,O=C(Cc1ccon1)Nc1cncc(Br)c1O,7.06
11,CC(C)(C)n1ncc(NCCc2ccccc2C(F)(F)F)c(Cl)c1=O,57
12,c1coc(CN2CCO[C@H]3[C@@H](OCC4CC4)CC[C@@H]32)c1,6.68
13,CC(=O)N1CCCC(C(=O)Nc2ccccc2Cc2ccccc2)C1 (configuration not stated),3.88
14,c1ccc(NC[C@@H]2CCC[C@@H]3CN(Cc4cccnc4)C[C@@H]32)nc1,2.78
15,CCn1ncc2c1C(COCC1CC1)N(C(=O)c1ccncn1)CC2 (configuration not stated),-147
16,Cc1cnn(CC2CCCN2C(=O)c2cccc3c2OCO3)c1 (configuration not stated),-5.25
17,COc1cccc(COCC(=O)N2CCCN(CC(N)=O)CC2)c1,-7.04
18,CN(CC(C)(CO)CO)C(=O)Nc1cc(F)cc(Cl)c1,-0.19
19,COc1ccc(NC(=O)CCn2nc(-c3cccs3)oc2=O)cc1OC,-9.37
20,CC(C)(C)CC(=O)NCC(=O)Nc1ccn(Cc2cccnc2)n1,15.4
21,CCCC(C)N(C)Cc1nnc(-c2ccc(Br)s2)o1 (configuration not stated),-1.16
22,Cn1ccnc1CN1CCOC(Cn2cccn2)C1 (configuration not stated),-6.07
23,CCOc1cccc(C(C)NC(=O)N2CCC3(CC2)OCCO3)c1 (configuration not stated),0.322

row,Compound,cytotoxicity at 10 µM [%]
1,Cc1ccc(CN(C)Cc2nc3c(cnn3C)c(=O)[nH]2)c(C)c1,0.403
2,Cc1cc(CNC(=O)CN2CCCC(Cn3cncn3)C2)ccc1F (configuration not stated),-9.92
3,Cc1cccc(Cn2cc(Br)c(NS(C)(=O)=O)n2)c1,-0.08
4,CC(C)C(=O)N1Cc2ccccc2CC2(CCCN2C)C1 (configuration not stated),4.51
5,CS(=O)(=O)N[C@@H]1COC[C@@H]2CN(Cc3ccco3)C[C@@H]21,-1.43
6,CC(=O)N1CCC(c2[nH]ncc2S(C)(=O)=O)CC1,0.752
7,Cc1ccc(NC2CCN(C(=O)c3ccc(Cl)o3)CC2)nn1,-0.961
8,CCn1ccnc1CN1CCCC(CO)(Cc2cccc(OC)c2)C1 (configuration not stated),3.25
9,Cc1ccc(C(=O)NCCCNS(C)(=O)=O)c(=O)[nH]1,-15.3
10,Cc1ncsc1CN(Cc1ccccc1)Cc1ccncc1,-4.45
11,CCc1cc(CN2CCCCC2c2ccc(F)cc2)on1 (configuration not stated),-2.45
12,Cc1nc(-c2nc(C(=O)NC3CC3)c3ccccn23)cn1C(C)C,-103
13,CCN(CC(=O)NC(C)C)C(=O)c1csc(Cc2ccccc2)n1,-5.43
14,Cc1ccnc(C2CCN(C(=O)c3cnn(C)c3)C2)n1 (configuration not stated),-15
15,Cc1ocnc1C(=O)N(Cc1cccnc1)C[C@@H]1CCC(=O)N1,8.83
16,O=C(Nc1ccnn1C1CCCC1)c1ccc(NC2CC2)nc1,4.75
17,O=C(CC1CC1)N1CCC2(COCc3cnc(-c4ccccc4)nc32)C1 (configuration not stated),2.02
18,Cc1ccc(CNC(=O)N(C)Cc2cnn(C)c2)s1,-11.2
19,O=C1CC2(CCN(Cc3cccnc3)C2)CN1c1ccc2c(c1)OCO2 (configuration not stated),-70.2
20,CC(C)c1nn(C)cc1CNCc1ccnc(N(C)C)c1,-0.431
